IC50 and inhibition data for 3 molecules are collected here from ChEMBL document CHEMBL1124439, “Computer-assisted design and synthesis of novel aldose reductase inhibitors” (J Med Chem, 1989).

Assay [1] addresses T1, Aldo-keto reductase family 1 member B1 (Rattus norvegicus, UniProt P07943). Description: Inhibition of aldose reductase (or polyol accumulation) in isolated rat sciatic nerve by compound at 10e-5 M concentration. Format: tissue-based. The essentials:
(§1)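 Isolated rat sciatic nerve incubated in vitro with compound, with polyol accumulation as read-out. Percent inhibition of polyol accumulation recorded at 1 × 10⁻⁵ M.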

Assay [2] concerns the target Aldo-keto reductase family 1 member B1 (Bos taurus, UniProt P16116). Kind of assay: In vitro inhibition of bovine lens aldose reductase.
The target of assay [3] is T1, Aldo-keto reductase family 1 member B1. Kind of assay: Inhibition of aldose reductase (or polyol accumulation) in isolated rat sciatic nerve by compound at (10E-5) M concentration. Format: tissue-based. The essentials:
as §1

The subject of assay [4] is Rattus norvegicus. Description: Inhibition of galactitol accumulation in lens of rats, by 76 mg/kg of compound; NS=Not significant. Format: functional, organism-based. Also on record: dose 76 mg/kg. The note with it: Lens of camera-type eye. The procedure, abridged: (§2)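 Rats were fed 20% galactose chow for 4 days with drug, at the dose given in mg/kg. Galactitol was measured in lens and sciatic nerve, and percent inhibition was calculated against galactosemic control rats.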

The subject of assay [5] is Rattus norvegicus. Description: Inhibition of galactitol accumulation in sciatic nerve of rats, by 159 mg/kg of compound; NS means Not Significant. The format is functional, organism-based. Also on record: dose 159 mg/kg. The essentials: as §2
The target of assay [6] is T1, Aldo-keto reductase family 1 member B1. Kind of assay: Inhibition of aldose reductase (or polyol accumulation) in isolated rat sciatic nerve by compound at 10E-5 M concentration; IA means Not Active. Format: tissue-based. The essentials: as §1
Assay [7] concerns Rattus norvegicus. Kind of assay: Inhibition of galactitol accumulation in lens of rats, by 159 mg/kg of compound; NS means Not Significant. The format is functional, organism-based. Also noted: dose 159 mg/kg. The note with it: Lens of camera-type eye. The procedure, abridged: as §2

The source made the active and inactive calls. The calls are words filed in the database; no cut-off is given here.

For orientation: IC50 means the concentration needed to halve the response being measured. As to `COc1ccc2c(C(=S)N(C)CC(=O)O)cccc2c1C(F)(F)F` [TOLRESTAT], the IC50 in assay [1] turned out to be 540 nM.

`CC1=C(CC(=O)O)c2cccc3cccc(c23)C1=O`: the IC50 in assay [2] stood at 240 nM; in assay [3], 2500 nM. In addition, the inhibition entry in assay [4] is “inactive”.

`CN(CC(=O)O)C(=S)c1cccc2ccccc12`: the inhibition entry in assay [5] and in assay [7] was “inactive” throughout. Further, the IC50 result in assay [6] is “Not Active”; in assay [2] it was 730 nM.
